Active and inactive are the calls of the source. No cut-off for these calls is given here.
Key:
[1] = target: T1, NAD-dependent protein deacetylase sirtuin-2 (Homo sapiens) (UniProt Q8IXJ6); experiment: Activation of N-terminal his-tagged human SIRT2 (43 to 356 residues) expressed in Escherichia coli at 10 uM using p53-acK381 as substrate in presence of NAD+ by NADH oxidation-coupled enzymatic assay
T1 sequence (whole entry): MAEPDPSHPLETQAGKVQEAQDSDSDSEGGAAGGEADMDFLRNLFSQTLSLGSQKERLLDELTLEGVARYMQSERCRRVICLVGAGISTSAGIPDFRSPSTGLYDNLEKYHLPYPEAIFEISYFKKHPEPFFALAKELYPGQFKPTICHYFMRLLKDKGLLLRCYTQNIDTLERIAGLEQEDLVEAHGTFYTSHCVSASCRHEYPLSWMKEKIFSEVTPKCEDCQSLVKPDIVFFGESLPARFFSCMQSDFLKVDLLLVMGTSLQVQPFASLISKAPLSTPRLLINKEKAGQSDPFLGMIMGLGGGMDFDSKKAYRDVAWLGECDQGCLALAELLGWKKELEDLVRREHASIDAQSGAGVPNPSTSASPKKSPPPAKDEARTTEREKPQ

[2] = tested on: MDA-MB-231; experiment: Downregulation of SNAIL gene expression in human MDA-MB-231 cells at 50 uM incubated for 48 hrs by qRT-PCR analysis; format: functional, cell-based
In short: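 MDA-MB-231 cells treated with 50 μM compound for 48 h under normoxia, DMSO vehicle control. qRT-PCR quantified by the 2(−ΔCt) method as fold of control, mean ± SEM. Three independent experiments.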

[3] = tested on: MDA-MB-231; experiment: Downregulation of SNAIL gene expression in human MDA-MB-231 cells at 50 uM incubated for 48 hrs under hypoxia condition by qRT-PCR analysis; format: functional, cell-based
In short: (§1)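 MDA-MB-231 cells pretreated with 200 μM CoCl2 to induce hypoxia, then exposed to 50 μM compound for 48 h with CoCl2 maintained. qRT-PCR by the 2(−ΔCt) method vs DMSO control, mean ± SEM. Four independent experiments.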

[4] = target: NAD-dependent protein deacylase sirtuin-5, mitochondrial (Homo sapiens) (UniProt Q9NXA8); experiment: Activation of N-terminal his-tagged human SIRT5 (34 to 302 residues) expressed in Escherichia coli at 10 uM using p53-acK381 as substrate in presence of NAD+ by NADH oxidation-coupled enzymatic assay
NAD-dependent protein deacylase sirtuin-5, mitochondrial (Homo sapiens), sequence (Q9NXA8 37-310 limits assumed): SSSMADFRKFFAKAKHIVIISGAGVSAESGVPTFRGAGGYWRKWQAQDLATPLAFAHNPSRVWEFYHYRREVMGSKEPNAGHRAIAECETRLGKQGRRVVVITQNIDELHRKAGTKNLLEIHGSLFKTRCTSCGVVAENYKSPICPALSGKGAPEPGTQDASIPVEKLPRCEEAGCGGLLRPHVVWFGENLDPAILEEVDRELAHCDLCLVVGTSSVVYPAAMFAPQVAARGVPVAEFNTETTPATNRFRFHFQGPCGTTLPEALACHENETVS

[5] = target: T2, NAD-dependent protein deacetylase sirtuin-1 (Homo sapiens) (UniProt Q96EB6); experiment: Activation of N-terminal his-tagged human SIRT1 expressed in Escherichia coli at 10 uM using p53-acK381 as substrate in presence of NAD+ by NADH oxidation-coupled enzymatic assay
T2 sequence (whole entry): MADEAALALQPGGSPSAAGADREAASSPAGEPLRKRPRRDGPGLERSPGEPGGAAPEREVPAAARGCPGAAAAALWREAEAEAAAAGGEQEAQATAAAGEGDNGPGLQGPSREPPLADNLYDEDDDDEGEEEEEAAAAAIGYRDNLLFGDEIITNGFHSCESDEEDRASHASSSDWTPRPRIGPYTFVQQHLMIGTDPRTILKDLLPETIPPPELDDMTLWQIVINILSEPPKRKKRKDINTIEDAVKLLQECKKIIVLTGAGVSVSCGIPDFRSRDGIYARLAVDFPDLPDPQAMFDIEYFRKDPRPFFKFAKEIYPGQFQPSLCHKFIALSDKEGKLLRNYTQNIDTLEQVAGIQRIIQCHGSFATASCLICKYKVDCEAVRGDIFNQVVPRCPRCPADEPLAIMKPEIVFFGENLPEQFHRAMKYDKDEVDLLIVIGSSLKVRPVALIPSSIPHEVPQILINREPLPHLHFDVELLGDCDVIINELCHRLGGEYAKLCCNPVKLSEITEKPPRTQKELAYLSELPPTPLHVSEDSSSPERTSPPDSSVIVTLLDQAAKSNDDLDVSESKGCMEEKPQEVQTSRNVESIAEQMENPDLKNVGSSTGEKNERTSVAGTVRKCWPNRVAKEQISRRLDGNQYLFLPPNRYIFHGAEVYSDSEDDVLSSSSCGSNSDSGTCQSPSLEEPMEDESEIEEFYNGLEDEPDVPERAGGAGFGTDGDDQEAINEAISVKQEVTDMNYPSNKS
In short: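 Coupled PncA/GDH deacylation assay following NADPH oxidation to NADP+. 1.5 μM sirtuin, 50 μM substrate peptide, 100 μM NAD+, compound at 10 μM, 5% final DMSO. Isoform-specific physiological substrates: p53-acK381 (SIRT1), […] (SIRT2), ACS2-acK642 (SIRT3), CPS1-succK537 (SIRT5). Sirtuins expressed in E. coli, Ni-NTA purified, tag cleaved, then size-exclusion chromatography.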

[6] = tested on: CAL-62; experiment: Anticancer activity against human CAL-62 cells assessed as reduction in cell viability at 50 uM incubated for 24 to 48 hrs under hypoxia condition by trypan blue exclusion assay; format: functional, cell-based; conditions: time 24-48 hrs, TDE = time-dependent effect
In short: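 CAL-62 cells in RPMI 1640 with 10% FBS, treated with 50 μM compound (DMSO) for 24 and 48 h. Hypoxia induced with 200 μM CoCl2, kept in the medium during treatment. Viable cells counted by 0.4% trypan blue staining on a hemocytometer.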

[7] = tested on: MDA-MB-231; experiment: Downregulation of MMP2 gene expression in human MDA-MB-231 cells at 50 uM incubated for 48 hrs under hypoxia condition by qRT-PCR analysis; format: functional, cell-based; in short: as §1
[8] = target: T3, NAD-dependent protein deacetylase sirtuin-3, mitochondrial (Homo sapiens, UniProt Q9NTG7); experiment: Binding affinity to N-terminal his-tagged human SIRT3 (114 to 380 residues) assessed as dissociation constant by SPR analysis
T3 sequence (Q9NTG7 whole entry): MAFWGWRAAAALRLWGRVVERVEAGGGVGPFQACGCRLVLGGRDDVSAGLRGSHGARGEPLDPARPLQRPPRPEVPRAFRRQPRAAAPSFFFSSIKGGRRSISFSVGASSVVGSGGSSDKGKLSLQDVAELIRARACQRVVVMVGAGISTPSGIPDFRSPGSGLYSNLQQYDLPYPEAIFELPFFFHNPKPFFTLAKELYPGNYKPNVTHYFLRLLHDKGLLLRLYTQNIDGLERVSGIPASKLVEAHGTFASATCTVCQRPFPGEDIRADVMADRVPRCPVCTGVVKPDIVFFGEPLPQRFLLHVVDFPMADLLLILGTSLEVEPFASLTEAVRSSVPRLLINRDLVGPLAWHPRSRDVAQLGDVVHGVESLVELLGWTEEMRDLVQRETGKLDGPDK
In short: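 SPR with SIRT3 amine-coupled to the chip (sodium acetate pH 4.0; 1500–4000 RU). Analytes diluted to 200 μM in HBSP (20 mM Hepes, 150 mM NaCl, 0.005% P20; 2% DMSO), injected at 5, 10, 20, 40, 80 μM at 30 μL/min. Dissociation after 180 s. Reference chip lacked ligand. Apparent KD by Scatchard analysis. Run twice.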

Activity [1] | Activity [4] | Activity [5] | Kd [8] [µM] | SMILES | Activity [2] | Activity [3] | Activity [6] | Activity [7]
inactive | inactive | inactive | 79 | CCOC(=O)C1=CN(C(=O)c2cc(OC)cc(OC)c2)C=C(C(=O)OCC)C1c1ccccc1 | Active | Active | Tde | Active
inactive | inactive | inactive |  | CCOC(=O)C1=CN(C(=O)c2ccc(OC)c(OC)c2)C=C(C(=O)OCC)C1c1ccccc1 | Active | Active | Tde | Active
